IC50 data for 14 compounds are collected here from ChEMBL document CHEMBL2439996, “Phenyl substituted 3-hydroxypyridin-2(1H)-ones: inhibitors of influenza A endonuclease” (Bioorg Med Chem, 2013).

Structures are written as SMILES. A value given as a limit tells only on which side of the number the result lay.

One test concerns HEK293. Nature of the test: Cytotoxicity against human HEK293 cells after 4 days by MTT assay. Type of test: cell-based. Conditions: HEK293, 96 h. A digest of the protocol:
(§1)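 MTT microtiter assay; cells kept at 37 °C, 5% CO2 in DMEM with regular passage. Wells seeded with 3,000 cells each, exposed continuously for four days to varying drug concentrations in triplicate, with a drug-free control. MTT read at end of day 4 to give IC50.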

For the next test, the system named is MDCK. As to the kind of experiment: Cytotoxicity against MDCK cells after 4 days by MTT assay. The conditions noted are these: Canis lupus familiaris, 96 h. Type of test: cell-based. A digest of the protocol: as §1
The nature of test [1]: Inhibition of endonuclease activity of Influenza A virus H1N1 RNA-dependent RNA polymerase expressed in Escherichia coli BL21 using 6FAM-TGGCAATATCAGCTCCACA-MGBNFQ as substrate after 5 to 240 mins by fluorescence assay. A digest of the protocol:
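PA_N (pandemic H1N1 endonuclease, residues 1-204, His-tag removed, SEC-purified). Inhibitor serially diluted, DMSO at most 2.5% (v/v). Ex 488/em 518 read at 5, 120, 240 min at 37 °C. IC50 by nonlinear regression of fluorescence change, mean of triplicates ± SEM.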

For the compound `O=c1[nH]ccc(-c2ccc(F)cc2)c1O`, the 50% inhibitory concentration (IC50) is above 100 µM in the test with HEK293, above 100 µM with MDCK and above 200 µM in test [1].

`O=c1[nH]cc(-c2ccccc2)cc1O`: the IC50 was at least 28 µM in the test with HEK293, 80 µM with MDCK and 2.1 µM in test [1].

As for `O=c1[nH]cc(-c2ccc(F)cc2)cc1O`, the IC50 in the test with HEK293 is above 100 µM; with MDCK it was above 100 µM; in test [1] it was 0.73 µM.

For the compound `N#Cc1ccc(-c2c[nH]c(=O)c(O)c2)cc1`, the values for the IC50 (with HEK293; in the test on MDCK; in test [1]) were above 100 µM, above 100 µM and 3.83 µM, respectively.

On to `O=c1[nH]cc(-c2ccc(-c3nnn[nH]3)cc2)cc1O`, for which the IC50 in the test on HEK293 was 80 µM; in the test with MDCK it was above 100 µM; in test [1], 0.368 µM.

Consider `O=c1[nH]c(-c2ccccc2)ccc1O`, for which the figures for the IC50 (with HEK293; in the test with MDCK; in test [1]) were at least 28 µM, 60 µM and 0.87 µM, respectively.

Turning to `O=c1[nH]c(-c2ccc(F)cc2)ccc1O`, the figures for the IC50 (in the test with HEK293; in the test with MDCK; in test [1]) were above 100 µM, above 100 µM and 0.43 µM, respectively.

For `N#Cc1ccc(-c2ccc(O)c(=O)[nH]2)cc1`, the IC50 was at least 28 µM with HEK293, above 100 µM with MDCK and 0.802 µM in test [1].

Regarding `O=c1[nH]c(-c2ccc(-c3nnn[nH]3)cc2)ccc1O`, the IC50 in the test on HEK293 is at least 28 µM; in the test on MDCK, above 100 µM; in test [1] it was 0.085 µM.

For the compound `O=c1[nH]c(-c2ccccc2)c(-c2ccccc2)cc1O`, the IC50 was at least 28 µM in the test with HEK293, above 100 µM with MDCK and 0.047 µM in test [1].

On to `O=c1[nH]c(-c2ccc(F)cc2)c(-c2ccc(F)cc2)cc1O`, for which the half-inhibitory concentration (IC50) in the test on HEK293 and in the test on MDCK was above 100 µM in each case.

As to `N#Cc1ccc(-c2cc(O)c(=O)[nH]c2-c2ccc(C#N)cc2)cc1`, the IC50 is at least 28 µM in the test with HEK293, 40 µM with MDCK and 0.103 µM in test [1].

Regarding `O=c1[nH]c(-c2ccc(-c3nnn[nH]3)cc2)c(-c2ccc(-c3nnn[nH]3)cc2)cc1O`, the IC50 in the test with HEK293 was above 100 µM; in the test on MDCK, above 100 µM; in test [1], 0.285 µM.

With `O=c1[nH]ccc(-c2ccccc2)c1O`, the IC50 in the test with HEK293 is above 100 µM; in the test on MDCK, above 100 µM; in test [1] it was 35 µM.
